Experimental data as given in ChEMBL document CHEMBL2169822, “Discovery and optimization of 1,3,4-trisubstituted-pyrazolone derivatives as novel, potent, and nonsteroidal farnesoid X receptor (FXR) selective antagonists” (J Med Chem, 2012).
Active and inactive are the calls of the source. The calls are words filed in the database; no cut-off is given here.

Columns and labels:
[1] = target: T1, Oxysterols receptor LXR-alpha (Homo sapiens) (UniProt Q13133); experiment: Antagonist activity at recombinant LXRalpha LBD expressed in HEK293T cells co-expressing GAL4 DBD assessed as inhibition of TO901317-induced transactivation at 20 uM by luciferase reporter gene assay; type: functional, cell-based; conditions: HEK-293T
T1 sequence (whole entry): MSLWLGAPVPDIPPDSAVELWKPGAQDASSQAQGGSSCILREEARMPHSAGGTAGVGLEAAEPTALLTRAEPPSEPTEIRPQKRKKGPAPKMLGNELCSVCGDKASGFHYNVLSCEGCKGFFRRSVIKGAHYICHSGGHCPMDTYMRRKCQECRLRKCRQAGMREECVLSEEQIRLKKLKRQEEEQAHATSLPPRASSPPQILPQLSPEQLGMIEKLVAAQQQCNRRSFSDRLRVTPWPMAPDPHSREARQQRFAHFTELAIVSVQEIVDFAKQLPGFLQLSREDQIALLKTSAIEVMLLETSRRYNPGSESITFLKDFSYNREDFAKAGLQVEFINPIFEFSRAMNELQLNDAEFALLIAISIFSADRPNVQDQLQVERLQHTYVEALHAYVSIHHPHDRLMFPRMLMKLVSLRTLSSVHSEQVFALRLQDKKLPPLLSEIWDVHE
In short: (§1)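 One-hybrid assay in HEK293T cells cotransfected with a Gal4 DBD–NR-LBD fusion (RXRα, LXRα, GR, PR, PPARδ or PPARγ) plus UAS-TK-Luc reporter. Compound was 20 μM, given alone or with agonist: 9cRA 0.1 μM (RXRα), TO901317 0.5 μM (LXRα), dexamethasone 50 nM (GR), progesterone 100 nM (PR), GW1516 10 μM (PPARδ), rosiglitazone 10 μM (PPARγ). Luciferase read-out; three independent experiments.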

[2] = target: T2, Peroxisome proliferator-activated receptor delta (Homo sapiens) (UniProt Q03181); experiment: Antagonist activity at recombinant PPARdelta LBD expressed in HEK293T cells co-expressing GAL4 DBD assessed as inhibition of GW1516-induced transactivation at 20 uM by luciferase reporter gene assay; type: functional, cell-based; conditions: HEK-293T; in short: as §1
T2 sequence (whole entry): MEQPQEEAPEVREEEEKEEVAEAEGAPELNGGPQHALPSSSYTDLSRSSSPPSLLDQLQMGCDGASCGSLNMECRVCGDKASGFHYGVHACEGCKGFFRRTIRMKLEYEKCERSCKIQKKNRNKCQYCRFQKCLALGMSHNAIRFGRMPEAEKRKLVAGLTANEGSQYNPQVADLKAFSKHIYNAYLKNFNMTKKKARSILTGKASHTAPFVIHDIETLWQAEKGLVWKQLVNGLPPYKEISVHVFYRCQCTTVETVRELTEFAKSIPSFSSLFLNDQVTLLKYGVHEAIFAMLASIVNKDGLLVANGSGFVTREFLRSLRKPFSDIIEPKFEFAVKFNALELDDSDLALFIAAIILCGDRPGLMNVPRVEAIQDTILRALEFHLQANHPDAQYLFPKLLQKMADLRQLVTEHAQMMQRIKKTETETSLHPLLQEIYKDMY

[3] = target: T3, Retinoic acid receptor RXR-alpha (Homo sapiens) (UniProt P19793); experiment: Agonist activity at recombinant RXRalphaLBD expressed in HEK293T cells co-expressing GAL4 DBD at 20 uM by transactivation assay; type: functional, cell-based; conditions: HEK-293T; in short: as §1
T3 sequence (whole entry): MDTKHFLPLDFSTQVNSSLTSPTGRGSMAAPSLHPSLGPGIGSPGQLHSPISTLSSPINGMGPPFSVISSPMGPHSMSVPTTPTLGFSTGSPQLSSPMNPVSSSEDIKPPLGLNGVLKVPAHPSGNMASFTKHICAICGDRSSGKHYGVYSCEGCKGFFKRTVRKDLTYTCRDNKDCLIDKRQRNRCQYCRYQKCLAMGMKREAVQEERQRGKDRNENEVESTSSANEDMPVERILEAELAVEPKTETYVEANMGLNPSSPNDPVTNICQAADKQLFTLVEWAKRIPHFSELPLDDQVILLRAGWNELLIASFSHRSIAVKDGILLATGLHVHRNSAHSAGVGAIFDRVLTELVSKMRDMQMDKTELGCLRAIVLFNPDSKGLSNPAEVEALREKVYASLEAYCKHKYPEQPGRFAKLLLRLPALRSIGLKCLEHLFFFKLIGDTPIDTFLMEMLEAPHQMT

[4] = Binding affinity to FXRalphaLBD assessed as increase in thermal stability
In short: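 DSC with 2 mg/mL FXRαLBD in 20 mM Tris-HCl, 50 mM NaCl, pH 8.0, with DMSO or compound at a compound:protein ratio of 5:1, against the dialysis buffer as reference. Scan was 10–110 °C at 90 °C/h, giving Tm.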

[5] = Oral bioavailability in Sprague-Dawley rat at 50 mg/kg by LC-MS/MS analysis; type: ADME, organism-based; conditions: in vivo
[6] = target: T4, Progesterone receptor (Homo sapiens) (UniProt P06401); experiment: Antagonist activity at recombinant PR LBD expressed in HEK293T cells co-expressing GAL4 DBD assessed as inhibition of progesterone-induced transactivation at 20 uM by luciferase reporter gene assay; type: functional, cell-based; conditions: HEK-293T; in short: as §1
T4 sequence (whole entry): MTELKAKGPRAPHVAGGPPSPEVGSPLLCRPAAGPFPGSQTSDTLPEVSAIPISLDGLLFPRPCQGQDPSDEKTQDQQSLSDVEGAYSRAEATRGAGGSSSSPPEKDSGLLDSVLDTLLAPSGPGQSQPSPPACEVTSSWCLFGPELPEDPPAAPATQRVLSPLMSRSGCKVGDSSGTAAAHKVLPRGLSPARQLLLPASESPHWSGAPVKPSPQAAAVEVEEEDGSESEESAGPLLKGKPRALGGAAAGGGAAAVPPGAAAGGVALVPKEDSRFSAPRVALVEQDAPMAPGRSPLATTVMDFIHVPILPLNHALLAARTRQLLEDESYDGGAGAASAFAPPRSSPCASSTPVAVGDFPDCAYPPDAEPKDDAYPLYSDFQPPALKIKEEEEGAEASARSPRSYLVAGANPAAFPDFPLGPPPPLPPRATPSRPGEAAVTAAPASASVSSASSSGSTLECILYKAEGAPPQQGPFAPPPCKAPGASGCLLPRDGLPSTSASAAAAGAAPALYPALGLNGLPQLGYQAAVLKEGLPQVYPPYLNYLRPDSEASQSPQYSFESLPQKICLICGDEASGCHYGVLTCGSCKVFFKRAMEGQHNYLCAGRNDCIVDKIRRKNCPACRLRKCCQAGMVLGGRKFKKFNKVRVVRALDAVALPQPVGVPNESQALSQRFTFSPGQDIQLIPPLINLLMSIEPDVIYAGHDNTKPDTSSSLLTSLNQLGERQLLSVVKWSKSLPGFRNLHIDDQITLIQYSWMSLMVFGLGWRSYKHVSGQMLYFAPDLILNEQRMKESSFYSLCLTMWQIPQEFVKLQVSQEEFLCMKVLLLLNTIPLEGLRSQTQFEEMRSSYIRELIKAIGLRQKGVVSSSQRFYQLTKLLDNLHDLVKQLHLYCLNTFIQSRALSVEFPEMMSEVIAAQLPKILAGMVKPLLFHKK

Compound: COc1cc(/C=C2\C(=O)N(c3cccc([N+](=O)[O-])c3)N=C2c2ccccc2)ccc1O
- inhibition [1]: inactive
- inhibition [2]: inactive
- Activity [3]: inactive
- Tm [4]: 58.7 °C
- bioavailability [5]: < 5%
- inhibition [6]: inactive
